The results in this text go back to the RNAGym collection of RNA variant scans (doi:10.1126/science.aae0568).

Fewer inactive variants are shown than the library holds.

B1: tRNA (parent)
chain: GUUCCGUUGGCGUAAUGGUAACGCGUCUCCCUCCUAAGGAGAAGACUGCGGGUUCGAGUCCCGUACGGAACG

The series covers variants of B1. The series can be described thus: yeast fitness relative to wild type (ratio to wild type); higher = fitter; tRNA-Arg(CCU), competitive growth, 37 C, YPD. The gist of the method:
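Gene amplicons from the start population and from each of six end populations were read by 100-nucleotide paired-end sequencing. Those end populations came from pooled Saccharomyces cerevisiae strains carrying tRNA-Arg(CCU) gene variants at the native locus, competed in YPD at 37°C for 24 hours. Fitness relative to wild type was worked out from changes in genotype frequencies. Genotypes needed ≥ 100 starting reads, and estimates < 0.5 were set to 0.5.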
Take GUUCUGUUGGCGUAAUGGUAACGCGUCUUCCUCCUAAGGAGAGGACUCCGGGUUAGAGUCCCGUACGGAACG: the yeast fitness is not above 0.5.
Then GUUCUGUUGGCGUAAUGGUAACGCGUCUCUCUCCUAAGGAGAACACUGCGGGUUCGAGUCCCGUACCGAACG, with not above 0.5; and GUUCUGUUGGCGUAAUGGUAACGCGUCUCCGUGCUAAGGAGAAGACUGCGGGUUCGAGUCCCGUACGGAACG, with 0.579; and GUUCUGUUGGCGUAAUGGUAACGCGUCUGCCUUCUAAGGAGAAGACUGCGGGUUCGAGUCCCGUACGGAACG, with not above 0.5.
Then GUUCUGUUGGCGUAAUGGUAACGCGUCUCCUUCCUAAGGAGAAGACUCCGGGUUCGAGUCCCGUACGGAACG, with 0.682; and GUUCUGUUGGCGUAAUGGUAACGCGUCUGCCUCCUAAGGAGAAGACUGCGGGUUCGGGUCCCGUACGGAACG, with 0.655; and GUUCUGUUGGCGUAAUGGUAACGCGUCUGGCUCCUAAGGAGAAGACUGCGGGUUCGAGUCCCGUCCGGAACG, with not above 0.5.
Then GUUCUGUUGGCGUAAUGGUAACGCGUCUACCUCCUAAGGAGAAGACUGCGGGUUCGAGUCCCGUCCGGAACG, with not above 0.5; and GUUCUGUUGGCGUAAUGGUAACGCGUCUCCUUCCUAAGGAAAAGACUGCGGGUUCGAGUCCCGUACGGAACG, with 0.831.
For the variant GUUCUGUUGGCGUAAUGGUAACGCGUCUUCCUCCUAAGGAGAUGACUGCGGGUUCGAGUCCCGUACGGAACG, the yeast fitness was 0.89.
Consider GUUCUGUUGGCGUAAUGGUAACGCGUCUCCCUACUCCGGAGAGGACUGCGGGUUCGAGUCCCGUACGGUACG, for which the yeast fitness was not above 0.5.
For the variant GUUCUGUUGGCGUAAUGGUAACGCGUCUCUCUCCUAAGGUGAAGACUGCGGGUUCGAGUCCCGUACGGACCG, the yeast fitness is not above 0.5.
On to GUUCUGUUGGCGUAAUGGUAACGCGUCUCUCUCCUAAGGAGAAGACAGCGGGUUCGAGUCCCGUACCGAACG, for which the yeast fitness was 0.542.
Then GUUCUGUUGGCGUAAUGGUAACGCGUUUCCCUCCUAAGGAGAAGACUGCGGGUUCAAGUCCCGUACGGAACG, with 0.704; and GUUCUGUUGGCGUAAUGGUAACGCGUCUGCCUCCUAAGGAGAAGACUGCGGGUUCGAGUCCCGUACGAAACG, with not above 0.5.
Then GUUCUGUUGGCGUAAUGGUAACGCGUCUCGAUCCUAAGGAGAAGACUGCGGGUUCGAGUCCCCUACGGAACG, with not above 0.5; and GUUCUGUUGGCGUAAUGGUAACGCGUUGCCCUGCUGAGGAGAAGACUGCGGGUUCGAGUCCCGUACGGAACG, with not above 0.5; and GUUCUGUUGGCGUAAUGGUAACGCGUCUCCGUCCUAAGGGGAAGGGUACGGGUUCGAGUCCCGUACGGAACG, with not above 0.5.
Then GUUCUGUUGGCGUAAUGGUAACGCGUCUCGCUCCUAAGGAGAAGACUGCGGGUUCGAGUCUCGUACGGAACG, with not above 0.5; and GUUCUGUUGGCGUAAUGGUAACGCGUUUCCCUCCUACGGAGAAGACUGCGGGUUCGAGUCCCGUACGGAACG, with not above 0.5.
Regarding GUUCUGUUGGCGUAAUGGUAACGCGUCUCCCUGCUUAGGAGAAGACUGCGGGUUCGAGUCCCGUACGGAACG, the yeast fitness was not above 0.5.
Then GUUCUGUUGGCGUAAUGGUAACGCGUUUCCCUCCUACGGAGAAGACUGCGGGUUCGAGUACCGUAUGGAACG, with not above 0.5.
In the case of GUUCUGUUGGCGUAAUGGUAACGCGUCUCCUUCCUAAGGAGAAGACUGCGGGUUCGCAUCCCGUACGGGACG, the yeast fitness is not above 0.5.
Take GUUCUGUUGGCGUAAUGGUAACGCGUCUCUCUCCUAAGGUGAAGACUGCGGGUUCGAGUCCCGUACGGAACG: the yeast fitness amounted to 0.567.
Then GUUCUGUUGGCGUAAUGGUAACGCGUCUUCUUCCUAAGGAGAAGACUGCGGGUGCGAGUCCCGUUCAGAACG, with not above 0.5; and GUUCUGUUGGCGUAAUGGUAACGCGUCUCACUCCUAAGAAGAAGACUGCGGGUUCGAGUCCCGUAGGGAACG, with not above 0.5; and GUUCUGUUGGCGUAAUGGUAACGCGUCUCCGUCCUAAGGAGAAGACUCCGGGUUCGAAUCCCGUACGGAACG, with not above 0.5.
With GUUCUGUUGGCGUAAUGGUAACGCGUUUCCCUCCUACGGAGAAGACUGCGGGUUCGAGUACCGUACGGAACG, the yeast fitness amounted to 0.546.
Then GUUCUGUUGGCGUAAUGGUAACGCGUCUCCGUCCUAAGGAGAAGUCUGCGGGUUCGAGUCCUGUACGGAACG, with 0.629; and GUUCUGUUGGCGUAAUGGUAACGCGUCUCCUUCCUAAGAAGAAGACUGCGGGUUCGCGUCCCGUACGGAACG, with 0.574.
Then GUUCUGUUGGCGUAAUGGUAACGCGUCUCCCUACUAAGCAGAAGACUGCGCGUUCGAGUCCUGUACGGCACG, with 0.543; and GUUCUGUUGGCGUAAUGGUAACGCGUCUCUCUCCUAAGGAGAAGUCUGCGGGUUCGAGUCCCGUACGGAACG, with 0.701; and GUUCUGUUGGCGUAAUGGUAACGCGUCUCCCUGCUAAGGAGAAGAAUGCGGGUUCGAGUCCCGUAAGGAACG, with not above 0.5.
Take GUUCUGUUGGCGUAAUGGUAACGCGUCUGCCUCCUAAGGAGAAAACUGCGGGUUCGUGUCCCGUACGGAACG: the yeast fitness was not above 0.5.
Then GUUCUGUUGGCGUAAUGGUAACGCGUCUCCGUCCUAAGGAGAAGACUGCGGGUUCCAGUCCCGUACGGAACG, with 0.527.
On to GUUCUGUUGGCGUAAUGGUAACGCGUCUACCUCCUAAGGAGAAGACUGCGGGUUCGUGUCCCGUACGGCACG, for which the yeast fitness is not above 0.5.
On to GUUCUGUUGGCGUAAUGGUAACGCGUCUCUCUCGUAACGAGAAGACUGCGGGUUCGAGUCCCGUCCGGAACG, for which the yeast fitness was not above 0.5.
